Assay results taken from ChEMBL document CHEMBL3271960, “7-Aza analogs of the analgetic agent azabicyclane. Synthesis and pharmacologic analysis” (J Med Chem, 1976).
The source made the active and inactive calls. The rule behind the calls is not given here.

What was measured:
[1] = Dissociation constant, pKa of the compound; format: physicochemical
Outline: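 Apparent pKa* measured in 66% aqueous dimethylformamide at 30° by potentiometric titration of monoperchlorate salts with 0.1 M NaOH, with pH recorded via a combination electrode on a recording titrator.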

[2] = system: Mus musculus; test: Analgesic activity in Swiss-Webster Royal Hart mouse at 20 to 100 mg/kg, po administered as aqueous solution by Haffner tail clamp test; format: functional, organism-based
Outline: (§1)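 Male Swiss-Webster Royal Hart mice, groups of ten per dose level, doses up to 300 mg/kg per group. Water-soluble salts were given po or ip as aqueous solutions. Analgesia was tested by Haffner tail clamp and phenylquinone-induced writhing, anti-diarrheal effect as colonic propulsive motility, plus general behaviour observation.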

[3] = system: Mus musculus; test: Analgesic activity in Swiss-Webster Royal Hart mouse at 20 to 100 mg/kg, po administered as solution in 30% aqueous propylene glycol by Haffner tail clamp test; format: functional, organism-based
Outline: (§2)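 Male Swiss-Webster Royal Hart mice, ten per dose level, doses up to 300 mg/kg per group. Salt was dissolved in 30% aqueous propylene glycol and dosed po or ip. Analgesia was tested by Haffner tail clamp and phenylquinone-induced writhing, anti-diarrheal effect as colonic propulsive motility.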

[4] = system: Mus musculus; test: Analgesic activity in Swiss-Webster Royal Hart mouse at 20 to 100 mg/kg, po administered as aqueous solution by phenylquinone-induced writhing test; format: functional, organism-based; outline: as §1
[5] = system: Mus musculus; test: Analgesic activity in Swiss-Webster Royal Hart mouse at 20 to 100 mg/kg, po administered as solution in 30% aqueous propylene glycol by phenylquinone-induced writhing test; format: functional, organism-based; outline: as §2
[6] = system: Mus musculus; test: Antidiarrheal activity in Swiss-Webster Royal Hart mouse assessed as colonic propulsive motility at 20 to 100 mg/kg, po administered as aqueous solution; format: functional, organism-based; outline: as §1
[7] = system: Mus musculus; test: Antidiarrheal activity in Swiss-Webster Royal Hart mouse assessed as colonic propulsive motility at 20 to 100 mg/kg, po administered as solution in 30% aqueous propylene glycol; format: functional, organism-based; outline: as §2
[8] = system: Mus musculus; test: Convulsant activity in Swiss-Webster Royal Hart mouse at 30 to 100 mg/kg, ip administered as aqueous solution; format: ADME, organism-based; set-up: dose 30-100 mg/kg, route intraperitoneal; settings: in vivo; outline: as §1
[9] = system: Mus musculus; test: Convulsant activity in Swiss-Webster Royal Hart mouse at 100 to 300 mg/kg, ip administered as aqueous solution; format: ADME, organism-based; set-up: dose 100-300 mg/kg, route intraperitoneal; settings: in vivo; outline: as §1
[10] = system: Mus musculus; test: Analgesic activity in sc dosed Swiss-Webster Royal Hart mouse after 30 mins by Haffner tail clamp test; format: functional; settings: 0.5 h
[11] = system: Mus musculus; test: Antidiarrheal activity in Swiss-Webster Royal Hart mouse assessed as decrease in colonic propulsive motility at 10 mg/kg, ip; format: functional, organism-based; set-up: dose 10 mg/kg

Row | SMILES | pKa [1] | Activity [2] | Activity [3] | Activity [4] | Activity [5] | Activity [6] | Activity [7] | Activity [8] | Activity [9] | ED50 [10] | inhibition [11]
1 | CC1(C)C2CCC1(CS(=O)(=O)O)C(=O)C2.CN1C[C@H]2CN(C)C[C@H](C1)[C@@]2(O)c1ccccc1 | 11.7 | inactive | inactive | inactive | inactive | inactive | inactive | Toxic |  |  | 
2 | COC1(c2ccccc2)C2CN(C)CC1CN(C)C2 (stereo not given) | 11.7 | inactive | inactive | inactive | inactive | inactive | inactive |  |  |  | 
3 | CCC(=O)OC1(c2ccccc2)C2CN(C)CC1CN(C)C2.CS(=O)(=O)O (stereo not given) | 11 | inactive | inactive | inactive | inactive | inactive | inactive |  | Toxic |  | 
4 | CO[C@]1(c2ccccc2)[C@@H]2CCC[C@H]1CN(C)C2 |  |  |  |  |  |  |  |  |  | 3.9 mg/kg | Active
